From ChEMBL document CHEMBL1129534, “Antitumor agents. 163. Three-dimensional quantitative structure-activity relationship study of 4'-O-demethylepipodophyllotoxin analogs using the modified CoMFA/q2-GRS approach” (J Med Chem, 1996) come the findings set out here.

The target of the test is DNA topoisomerase II (Homo sapiens) (UniProt P11388+Q02880). Briefly: Compound tested for ability to form a cellular covalent topoisomerase II-DNA complex. The test is classed as functional. The procedure, abridged:
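Read-out is intracellular covalent topoisomerase II–DNA complex formation, scored as the percentage of cellular protein–DNA complex formed (PCPDCF). For CoMFA modelling the values were transformed to ln(PCPDCF + 1).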

The structures appear in SMILES notation.

In the case of `COc1cc([C@@H]2c3cc4c(cc3[C@@H](Nc3cccc(N)c3)[C@H]3COC(=O)[C@H]23)OCO4)cc(OC)c1O`, the Protein-DNA complex formation was found to be 140%.
As for `COc1cc([C@@H]2c3cc4c(cc3[C@@H](NC(=O)c3ccc(N)cc3)[C@H]3COC(=O)[C@H]23)OCO4)cc(OC)c1O`, the Protein-DNA complex formation worked out at 120%.
With `COc1cc([C@@H]2c3cc4c(cc3[C@@H](Nc3ccc(N5CCOCC5)cc3)[C@H]3COC(=O)[C@H]23)OCO4)cc(OC)c1O` the figure was 140%; with `COc1cc([C@@H]2c3cc4c(cc3[C@H](NCCO)[C@H]3COC(=O)[C@H]23)OCO4)cc(OC)c1O`, 0%.
As for `COc1ccc(N[C@@H]2c3cc4c(cc3[C@@H](c3cc(OC)c(O)c(OC)c3)[C@H]3C(=O)OC[C@@H]32)OCO4)cc1OC`, the figure is 180%.
For `COC(=O)c1ccc(N[C@@H]2c3cc4c(cc3[C@@H](c3cc(OC)c(O)c(OC)c3)[C@H]3C(=O)OC[C@@H]32)OCO4)cc1O`, the Protein-DNA complex formation was determined as 129%.
With `COc1cc([C@@H]2c3cc4c(cc3[C@@H](NCc3cccc(Cl)c3)[C@H]3COC(=O)[C@H]23)OCO4)cc(OC)c1O`, the Protein-DNA complex formation is 159%.
In the case of `COc1cc([C@@H]2c3cc4c(cc3[C@@H](O)[C@H]3COC(=O)[C@H]23)OCO4)cc(OC)c1O`, the Protein-DNA complex formation is 42.2%.
With `COc1cc([C@@H]2c3cc4c(cc3[C@@H](NCc3ccc([N+](=O)[O-])cc3)[C@H]3COC(=O)[C@H]23)OCO4)cc(OC)c1O`, the Protein-DNA complex formation was found to be 216%.
For `COc1cc([C@@H]2c3cc4c(cc3[C@@H](Nc3cccc(F)c3)[C@H]3COC(=O)[C@H]23)OCO4)cc(OC)c1O`, the Protein-DNA complex formation amounted to 158%.
